# The source made the active and inactive calls. No cut-off for these calls is given here.
# Assays:
# Cryptococcus neoformans = assay: Antifungal activity against Cryptococcus neoformans ATCC MYA-895 assessed as fungal growth inhibition by double dilution method; format: functional
# Outline: (§1)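 Broth microdilution after CLSI M27-A3/M38-A2 with minor changes. Single colony grown overnight in YPD at 35 °C, 200 rpm. Compound final range 0.06-31.3 µg/mL; incubated 48 h at 35 °C.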
# [1] = Cytotoxicity against human HepG2 cells assessed as cell survival at 31.3 microg/ml relative to control; format: toxicity, cell-based; settings: at 31.3 µg/mL, read-out: Activity
# Outline: (§2)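 Cells in DMEM with 10% FBS and 1% Pen/Strep, seeded at 10,000 cells/well and held overnight at 37 °C, 5% CO2. Compounds added at final 31.3-0.12 µg/mL (0.05% DMSO vehicle) for 24 h. Resazurin then added for 6 h; fluorescence read at ex 560/em 590. Triton X-100 1% as positive control; values normalized to vehicle. Run in quadruplicate.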
# HEK293 = assay: Cytotoxicity against human HEK-293 cells assessed as reduction in cell viability at 31.3 microg/ml; format: toxicity, cell-based; settings: dose 31.3 µg/ml; outline: as §2
# Aspergillus fumigatus [2] = assay: Antifungal activity against Aspergillus fumigatus NRRL 6113 assessed as fungal growth inhibition by double dilution method; format: functional
# Candida albicans [3] = assay: Antifungal activity against Candida albicans ATCC 10231 assessed as fungal growth inhibition by double dilution method; format: functional; outline: as §1
# Candida albicans [4] = assay: Antifungal activity against Candida albicans ATCC 64124 assessed as fungal growth inhibition by double dilution method; format: functional
# Outline: (§3)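 Broth microdilution after CLSI M27-A3/M38-A2 with minor modifications. A single colony was grown overnight in YPD at 35 °C with shaking at 200 rpm. Cells were mixed 1:1 with compound (final 0.06-31.3 µg/mL, from DMSO stocks) and incubated 48 h at 35 °C.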
# Candida albicans [5] = assay: Antifungal activity against itraconazole/fluconazole resistant Candida albicans ATCC MYA-1003 assessed as fungal growth inhibition by double dilution method; format: functional; outline: as §3
# Aspergillus fumigatus [6] = assay: Antifungal activity against Aspergillus fumigatus NRRL 163 assessed as fungal growth inhibition by double dilution method; format: functional
# Aspergillus terreus = assay: Antifungal activity against Aspergillus terreus ATCC MYA-3633 assessed as fungal growth inhibition by double dilution method; format: functional
# [Candida] auris [7] = Antifungal activity against Candida auris AR Bank # 0384 assessed as fungal growth inhibition by double dilution method; format: functional; settings: Candidozyma auris; outline: as §1
# Candida albicans [8] = assay: Antifungal activity against itraconazole/fluconazole susceptible Candida albicans ATCC MYA-2310 assessed as fungal growth inhibition by double dilution method; format: functional; outline: as §3
# Aspergillus flavus = assay: Antifungal activity against Aspergillus flavus ATCC MYA-3631 assessed as fungal growth inhibition by double dilution method; format: functional
# Candida albicans [9] = assay: Antifungal activity against itraconazole/fluconazole resistant Candida albicans ATCC 90819 assessed as fungal growth inhibition by double dilution method; format: functional; outline: as §3
# Aspergillus fumigatus [10] = assay: Antifungal activity against Aspergillus fumigatus NRRL 5109 assessed as fungal growth inhibition by double dilution method; format: functional
# Pichia kudriavzevii [11] = assay: Antifungal activity against Pichia kudriavzevii ATCC 6258 assessed as fungal growth inhibition by double dilution method; format: functional; outline: as §1
# Nakaseomyces glabratus [12] = assay: Antifungal activity against Candida glabrata ATCC 2001 assessed as fungal growth inhibition by double dilution method; format: functional; outline: as §1
# Candida albicans [13] = assay: Antifungal activity against itraconazole/fluconazole susceptible Candida albicans ATCC MYA-2876 assessed as fungal growth inhibition by double dilution method; format: functional; outline: as §3
# Nakaseomyces glabratus [14] = assay: Antifungal activity against Candida glabrata ATCC 22019 assessed as fungal growth inhibition by double dilution method; format: functional; outline: as §1
# J774.A1 = assay: Cytotoxicity against J774A.1 cells assessed as reduction in cell viability at 31.3 microg/ml; format: toxicity, cell-based; settings: mouse, dose 31.3 µg/ml; outline: as §2
# Aspergillus nidulans = assay: Antifungal activity against Aspergillus nidulans ATCC 38163 assessed as fungal growth inhibition by double dilution method; format: functional
# Candida albicans [15] = assay: Antifungal activity against itraconazole/fluconazole resistant Candida albicans ATCC MYA-1237 assessed as fungal growth inhibition by double dilution method; format: functional; outline: as §3
# [Candida] auris [16] = Antifungal activity against Candida auris AR Bank # 0390 assessed as fungal growth inhibition by double dilution method; format: functional; settings: Candidozyma auris; outline: as §1
# Kodamaea ohmeri = assay: Antifungal activity against Kodamaea ohmeri AR Bank # 396 assessed as fungal growth inhibition by double dilution method; format: functional; outline: as §1
# [Candida] auris [17] = Antifungal activity against Candida auris AR Bank # 388 assessed as fungal growth inhibition by double dilution method; format: functional; settings: Candidozyma auris; outline: as §1
# [Candida] auris [18] = Antifungal activity against Candida auris AR Bank # 383 assessed as fungal growth inhibition by double dilution method; format: functional; settings: Candidozyma auris; outline: as §1
# Saccharomyces cerevisiae [19] = assay: Antifungal activity against Saccharomyces cerevisiae AR Bank # 399 assessed as fungal growth inhibition by double dilution method; format: functional; outline: as §1
# Pichia kudriavzevii [20] = assay: Antifungal activity against Pichia kudriavzevii AR Bank # 397 assessed as fungal growth inhibition by double dilution method; format: functional; outline: as §1
# [Candida] auris [21] = Antifungal activity against Candida auris AR Bank # 386 assessed as fungal growth inhibition by double dilution method; format: functional; settings: Candidozyma auris; outline: as §1
# [Candida] auris [22] = Antifungal activity against Candida auris AR Bank # 390 assessed as fungal growth inhibition by double dilution method; format: functional; settings: Candidozyma auris; outline: as §1
# [Candida] auris [23] = Antifungal activity against Candida auris AR Bank # 385 assessed as fungal growth inhibition by double dilution method; format: functional; settings: Candidozyma auris; outline: as §1
# Candida duobushaemulonii [24] = assay: Antifungal activity against Candida duobushaemulonii AR Bank # 394 assessed as fungal growth inhibition by double dilution method; format: functional; settings: Candidozyma duobushaemuli; outline: as §1
# [Candida] haemuloni [25] = Antifungal activity against Candida haemulonii AR Bank # 393 assessed as fungal growth inhibition by double dilution method; format: functional; settings: Candidozyma haemuli; outline: as §1
# [Candida] auris [26] = Antifungal activity against Candida auris AR Bank # 387 assessed as fungal growth inhibition by double dilution method; format: functional; settings: Candidozyma auris; outline: as §1
# [Candida] auris [27] = Antifungal activity against Candida auris AR Bank # 381 assessed as fungal growth inhibition by double dilution method; format: functional; settings: Candidozyma auris; outline: as §1
# [Candida] auris [28] = Antifungal activity against Candida auris AR Bank # 384 assessed as fungal growth inhibition by double dilution method; format: functional; settings: Candidozyma auris; outline: as §1
# Saccharomyces cerevisiae [29] = assay: Antifungal activity against Saccharomyces cerevisiae AR Bank # 400 assessed as fungal growth inhibition by double dilution method; format: functional; outline: as §1
# Clavispora lusitaniae = assay: Antifungal activity against Clavispora lusitaniae AR Bank # 398 assessed as fungal growth inhibition by double dilution method; format: functional; outline: as §1
# [Candida] auris [30] = Antifungal activity against Candida auris AR Bank # 382 assessed as fungal growth inhibition by double dilution method; format: functional; settings: Candidozyma auris; outline: as §1
# Candida duobushaemulonii [31] = assay: Antifungal activity against Candida duobushaemulonii AR Bank # 391 assessed as fungal growth inhibition by double dilution method; format: functional; settings: Candidozyma duobushaemuli; outline: as §1
# [Candida] haemuloni [32] = Antifungal activity against Candida haemulonii AR Bank # 395 assessed as fungal growth inhibition by double dilution method; format: functional; settings: Candidozyma haemuli; outline: as §1
# Candida duobushaemulonii [33] = assay: Antifungal activity against Candida duobushaemulonii AR Bank # 392 assessed as fungal growth inhibition by double dilution method; format: functional; settings: Candidozyma duobushaemuli; outline: as §1
# Candida albicans [34] = assay: Antibiofilm activity against Candida albicans ATCC 10231 assessed as reduction in biofilm production at 1.96 to 3.9 microg/ml by biofilm formation assay; format: functional, organism-based; settings: dose 1.96-3.9 µg/ml
# [Candida] auris [35] = Antifungal activity against Candida auris AR Bank # 389 assessed as fungal growth inhibition by double dilution method; format: functional; settings: Candidozyma auris; outline: as §1
smiles,measurement,setting,value
O=C(NNc1cccc(F)c1)c1cnccn1,MIC,Cryptococcus neoformans,0.12 µg/mL
same,viability at 31.3 microg/ml,[1],94%
same,Activity,HEK293,Non-Toxic
same,MIC,Aspergillus fumigatus [2],> 31.3 µg/mL
same,MIC,Candida albicans [3],0.24 µg/mL
same,MIC,Candida albicans [4],1.95 µg/mL
same,MIC,Candida albicans [5],0.98 µg/mL
same,MIC,Aspergillus fumigatus [6],> 31.3 µg/mL
same,MIC,Aspergillus terreus,0.98 µg/mL
same,MIC,[Candida] auris [7],0.98 µg/mL
same,MIC,Candida albicans [8],7.8 µg/mL
same,MIC,Aspergillus flavus,15.6 µg/mL
same,MIC,Candida albicans [9],0.98 µg/mL
same,MIC,Aspergillus fumigatus [10],> 31.3 µg/mL
same,MIC,Pichia kudriavzevii [11],0.49 µg/mL
same,MIC,Nakaseomyces glabratus [12],7.8 µg/mL
same,MIC,Candida albicans [13],3.9 µg/mL
same,MIC,Nakaseomyces glabratus [14],3.9 µg/mL
same,Activity,J774.A1,Non-Toxic
same,MIC,Aspergillus nidulans,0.98 µg/mL
same,MIC,Candida albicans [15],0.98 µg/mL
same,MIC,[Candida] auris [16],0.98 µg/mL
O=C(NNc1cc(F)cc(F)c1)c1ccccn1,MIC,Cryptococcus neoformans,0.24 µg/mL
same,viability at 31.3 microg/ml,[1],89%
same,Activity,HEK293,Non-Toxic
same,MIC,Kodamaea ohmeri,0.12 µg/mL
same,MIC,[Candida] auris [17],0.24 µg/mL
same,MIC,[Candida] auris [18],0.24 µg/mL
same,MIC,Saccharomyces cerevisiae [19],1.95 µg/mL
same,MIC,Aspergillus fumigatus [2],31.3 µg/mL
same,MIC,Candida albicans [3],≤ 0.06 µg/mL
same,MIC,Candida albicans [4],0.98 µg/mL
same,MIC,Candida albicans [5],0.49 µg/mL
same,MIC,Aspergillus fumigatus [6],> 31.3 µg/mL
same,MIC,Pichia kudriavzevii [20],0.12 µg/mL
same,MIC,[Candida] auris [21],≤ 0.06 µg/mL
same,MIC,[Candida] auris [22],0.49 µg/mL
same,MIC,Aspergillus terreus,0.98 µg/mL
same,MIC,[Candida] auris [7],0.24 µg/mL
same,MIC,[Candida] auris [23],0.24 µg/mL
same,MIC,Candida duobushaemulonii [24],0.24 µg/mL
same,MIC,[Candida] haemuloni [25],0.49 µg/mL
same,MIC,Candida albicans [8],0.98 µg/mL
same,MIC,[Candida] auris [26],0.24 µg/mL
same,MIC,[Candida] auris [27],0.98 µg/mL
same,MIC,[Candida] auris [28],0.98 µg/mL
same,MIC,Aspergillus flavus,1.95 µg/mL
same,MIC,Candida albicans [9],0.98 µg/mL
same,MIC,Saccharomyces cerevisiae [29],0.98 µg/mL
same,MIC,Clavispora lusitaniae,0.49 µg/mL
same,MIC,Aspergillus fumigatus [10],> 31.3 µg/mL
same,MIC,[Candida] auris [30],0.12 µg/mL
same,MIC,Pichia kudriavzevii [11],0.24 µg/mL
same,MIC,Nakaseomyces glabratus [12],7.8 µg/mL
same,MIC,Candida albicans [13],0.98 µg/mL
same,MIC,Candida duobushaemulonii [31],0.24 µg/mL
same,MIC,[Candida] haemuloni [32],0.24 µg/mL
same,MIC,Nakaseomyces glabratus [14],1.95 µg/mL
same,MIC,Candida duobushaemulonii [33],0.49 µg/mL
same,Activity,Candida albicans [34],inactive
same,Activity,J774.A1,Non-Toxic
same,MIC,Aspergillus nidulans,0.49 µg/mL
same,MIC,Candida albicans [15],1.95 µg/mL
same,MIC,[Candida] auris [35],0.24 µg/mL
same,MIC,[Candida] auris [16],0.49 µg/mL
